Measurements: ChEMBL document CHEMBL1122883, “An interdisciplinary approach to the design of new structures active at the beta-adrenergic receptor. Aliphatic oxime ether derivatives” (J Med Chem, 1985)

What was measured:
[1] = molecular target: Beta-2 adrenergic receptor (Cavia porcellus) (UniProt Q8K4Z4); assay: Specific antagonistic activity difference against beta-2 adrenergic receptor of isolated guinea pig tracheal strips; format: functional
[2] = molecular target: Beta-1 adrenergic receptor (Cavia porcellus) (UniProt B0FL73); assay: Specific antagonistic activity difference against beta-1 adrenergic receptor of isolated guinea pig atria; format: functional
[3] = molecular target: Beta-1 adrenergic receptor (Cavia porcellus, UniProt B0FL73); assay: (§1) Antagonistic activity against beta-1 adrenergic receptor of isolated guinea pig atria; format: functional; settings: read-out: pA2 (converted)
In short: (§2)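 Antagonism was assessed from dose–response curves to noradrenaline and isoprenaline obtained before and after a 20 min contact period with the test antagonist. Each agonist was allowed to act until maximal response.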

[4] = molecular target: Beta-2 adrenergic receptor (Cavia porcellus) (UniProt Q8K4Z4); assay: Antagonistic activity against beta-2 adrenergic receptor of isolated guinea pig tracheal strips; format: functional, tissue-based; settings: Trachea
In short: (§3)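 Tracheal strips from male adult guinea pigs (300–350 g) in Krebs–Henseleit with ascorbic acid (0.1 mg/mL) and phentolamine (0.1 μg/mL), 37 °C, 95% O2–5% CO2. Strips were under 0.5 g tension, stabilized 30 min, and given steady tone with carbachol 5 × 10^-7 M. Isotonic recording. Agonist dose–response curves to noradrenaline and isoprenaline were run before and after 20 min antagonist contact.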

[5] = molecular target: Beta-1 adrenergic receptor (Cavia porcellus) (UniProt B0FL73); assay: as §1; format: functional; in short: as §2
[6] = molecular target: Beta-2 adrenergic receptor (Cavia porcellus, UniProt Q8K4Z4); assay: Antagonistic activity against beta-2 adrenergic receptor on isolated guinea pig tracheal strips; format: functional, tissue-based, Trachea; settings: read-out: pA2 (converted); in short: as §3
[7] = molecular target: Beta-1 adrenergic receptor (Cavia porcellus) (UniProt B0FL73)
[8] = molecular target: Beta-1 adrenergic receptor (Cavia porcellus) (UniProt B0FL73); assay: […] activity against beta-1 adrenergic receptor on isolated guinea pig atria; format: functional; in short: as §2
[9] = molecular target: Beta-1 adrenergic receptor (Cavia porcellus) (UniProt B0FL73); assay: Stimulating activity against beta-1
In short: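 Agonist given until maximal response was reached, building dose–response curves. Affinity expressed as pD2, calculated by the Ariëns–Van Rossum method.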

Beta-2 adrenergic receptor, sequence (Q8K4Z4 whole entry): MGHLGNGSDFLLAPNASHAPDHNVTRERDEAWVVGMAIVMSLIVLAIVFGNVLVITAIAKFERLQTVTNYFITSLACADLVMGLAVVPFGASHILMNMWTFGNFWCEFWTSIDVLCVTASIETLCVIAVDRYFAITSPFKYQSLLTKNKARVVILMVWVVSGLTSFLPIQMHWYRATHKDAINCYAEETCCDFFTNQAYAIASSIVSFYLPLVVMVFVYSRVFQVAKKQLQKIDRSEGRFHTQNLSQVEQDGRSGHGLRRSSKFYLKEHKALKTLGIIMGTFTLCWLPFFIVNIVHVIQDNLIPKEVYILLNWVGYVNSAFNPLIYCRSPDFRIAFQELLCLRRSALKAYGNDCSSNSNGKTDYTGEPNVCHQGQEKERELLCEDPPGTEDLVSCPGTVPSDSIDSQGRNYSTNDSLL
Beta-2 adrenergic receptor (Cavia porcellus), sequence (Q8K4Z4 whole entry, looked up): as the sequence (Q8K4Z4 whole entry) above
Beta-1 adrenergic receptor, sequence (B0FL73 whole entry): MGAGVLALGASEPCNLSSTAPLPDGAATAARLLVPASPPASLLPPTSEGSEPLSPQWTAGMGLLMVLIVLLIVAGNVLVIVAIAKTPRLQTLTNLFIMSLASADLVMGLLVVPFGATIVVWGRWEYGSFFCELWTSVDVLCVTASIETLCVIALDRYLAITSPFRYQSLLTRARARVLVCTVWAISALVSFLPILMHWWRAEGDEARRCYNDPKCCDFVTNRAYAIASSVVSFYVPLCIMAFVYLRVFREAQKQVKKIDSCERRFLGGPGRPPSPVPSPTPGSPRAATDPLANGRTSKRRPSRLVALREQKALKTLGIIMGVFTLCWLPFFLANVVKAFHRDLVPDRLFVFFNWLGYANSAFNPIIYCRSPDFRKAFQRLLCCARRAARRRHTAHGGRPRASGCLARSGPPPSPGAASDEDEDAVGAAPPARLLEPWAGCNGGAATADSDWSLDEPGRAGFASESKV
Beta-1 adrenergic receptor (Cavia porcellus), sequence (B0FL73 1-467): as the sequence (B0FL73 whole entry) above

SMILES | pA2 - pA10 [1] | pA2 - pA10 [2] | Kb [3] [nM] | pA10 [4] | pA10 [5] | Kb [6] [nM] | pD2 [7] | pD2 [8] | pD2 [9]
OCc1ccc(O)c(O)c1 | – | – | – | – | – | – | – | 8.44 | –
CC(C)(C)NCC(O)CON=C1CCCCC1 (centres undefined) | 0.6 | 0.78 | 8320 | 6.81 | 4.3 | 38.9 | – | – | –
CC(C)NCC(O)CON=C1CCCCC1 (centres undefined) | 0.5 | 0.82 | 20000 | 6.64 | 3.88 | 72.4 | – | – | –
CC(C)(C)NCC(O)CON=C1CCCC1 (centres undefined) | 0.88 | 0.69 | 53700 | 5.88 | 3.58 | 174 | – | – | –
COc1ccc(OC)c(C(O)C(C)NC(C)(C)C)c1 (centres undefined) [BUTOXAMINE] | 0.93 | 0.37 | 44700 | 5.96 | 3.98 | 129 | – | – | –

More lines, now with the values ahead:

pA2 - pA10 [1] | pA2 - pA10 [2] | Kb [3] [nM] | pA10 [4] | pA10 [5] | Kb [6] [nM] | pD2 [7] | pD2 [8] | pD2 [9] | SMILES
0.84 | 0.71 | 1260 | 7.14 | 5.19 | 10.5 | – | – | – | CCC(CC)=NOCC(O)CNC(C)(C)C (centres undefined)
0.69 | 0.85 | 4680 | 7.93 | 4.48 | 2.4 | – | – | – | CCCC(CCC)=NOCC(O)CNC(C)(C)C (centres undefined)
0.9 | 0.89 | 17000 | 7.62 | 3.88 | 3.02 | 6.08 | – | – | CC(C)NCC(O)CON=C(C(C)C)C(C)C (centres undefined)
0.82 | 0.9 | 14500 | 6.82 | 3.94 | 22.9 | – | – | 6.12 | CC(C)C(=NOCC(O)CNC(C)(C)C)C(C)C (centres undefined)
0.71 | 0.8 | 24500 | 6.09 | 3.81 | 155 | – | – | – | CC(C)NCC(O)CON=C1CCCC1 (centres undefined)
0.81 | 0.78 | 955 | 7.57 | 5.24 | 4.17 | – | – | – | CCC(CC)=NOCC(O)CNC(C)C (centres undefined)
0.714 | 0.55 | 20900 | 7.49 | 4.13 | 6.31 | – | – | – | CCCC(CCC)=NOCC(O)CNC(C)C (centres undefined)
